Data reported in ChEMBL document CHEMBL1129623, “Effects of multidrug resistance (MDR1) P-glycoprotein expression levels and coordination metal on the cytotoxic potency of multidentate (N4O2) (ethylenediamine)bis[propyl(R-benzylimino)]metal(III) cations” (1996).
The source made the active and inactive calls. No cut-off for these calls is given here.

Assays:
KB 3-1 [1] = assay: Compound was tested for cytotoxic lethal concentration on R-ENBPI […] complexs in human drug sensitive (KB-3-1)cells parentheses value indicates SEM; format: functional; conditions: read-out: LC50 (the source's name)
Method in brief: (§1)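 Parental KB-3-1 human epidermal carcinoma cells, no immunodetectable P-glycoprotein, 5000/well in 5% FBS medium, 4 h recovery. Complex was added in triplicate wells up to 100 μM, 72 h at 37 °C, 5% CO2. Cells were TCA-fixed and stained with 0.4% SRB, dye dissolved in 10 mM Tris, A490–450. LC50 was from a sigmoid fit of survival versus vehicle control, Smin constrained to zero.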

KB [2] = assay: Compound was tested for dependency on R-ENBPI In(III) complex in multi drug resistant (KB-8-5)cells.; format: functional, Homo sapiens
Method in brief: (§2)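 KB-8-5 multidrug-resistant cells were kept drug-free for 96 h, then plated at 5000/well in 5% FBS medium and allowed 4 h to recover. Complexes were added in triplicate up to 100 μM for 72 h at 37 °C. Survival was read by SRB staining (490–450 nm) relative to vehicle. LC50 came from a sigmoid fit with Smin fixed at zero, giving CV% and dependency statistics.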

KB [3] = assay: Compound was tested for dependency on R-ENBPI Al(III) complex in multi drug resistant (KB-8-5)cells.; format: functional, Homo sapiens; method in brief: as §2
KB 3-1 [4] = assay: (§3) Compound was tested for dependency on R-ENBPI Fe(III) complex in human drug sensitive (KB-3-1)cells.; format: functional; conditions: read-out: LC50 (the source's name)
Method in brief: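 Parameter dependency from the sigmoid fit S={(Smax−Smin)/[1+(C/LC50)^γ]}+Smin of KB-3-1 SRB survival data: 72 h exposure, triplicate wells, up to 100 μM, Smin constrained to zero. It is used to judge overparameterization of the fitted curve.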

KB [5] = assay: Compound was tested for cytotoxic lethal concentration on R-ENBPI Fe(III) complex in multi drug resistant (KB-8-5)cells.; format: functional; conditions: Homo sapiens, read-out: LC50 (the source's name)
Method in brief: (§4)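 KB-8-5 cells are colchicine-selected and express modest MDR1 P-glycoprotein. They were kept in drug-free medium for 96 h, then plated at 5000/well in 5% FBS medium and allowed 4 h recovery. Complex was added in triplicate up to 100 μM, with 72 h at 37 °C, 5% CO2. Read-out was SRB staining after TCA fixation, A490–450. LC50 came from a sigmoid fit (Smin=0) of survival relative to vehicle. Values ≥100 μM were not fitted.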

KB 3-1 [6] = assay: as §3; format: functional
Method in brief: (§5)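 KB-3-1 cells were plated at 5000/well in 5% FBS medium and allowed 4 h to recover. Complexes were added in triplicate at concentrations up to 100 μM, then incubated 72 h at 37 °C, 5% CO2. Cells were TCA-fixed and stained with SRB, read at 490–450 nm, and expressed as % of vehicle control. A sigmoid fit with Smin constrained to zero gave LC50 and fit dependencies.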

KB 3-1 [7] = assay: Compound was tested for dependency on R-ENBPI Ga(III) complexs in human drug sensitive (KB-3-1)cells.; format: functional; method in brief: as §5
KB [8] = assay: Compound was tested for dependency on R-ENBPI Ga(III) complex in […] (KB-8-5) cells.; format: functional; method in brief: as §2
KB [9] = assay: Compound was tested for coefficient of variation percent on R-ENBPI Fe(III) complex in multi drug resistant (KB-8-5) cells; NA=not applicable; format: functional, cell-based; conditions: Homo sapiens; method in brief: as §2
KB [10] = assay: Compound was tested for dependency on R-ENBPI Fe(III) complex in multi drug resistant (KB-8-5) cells; NA=not applicable; format: functional, cell-based; conditions: Homo sapiens; method in brief: as §2
KB [11] = assay: Compound was tested for cytotoxic lethal concentration on R-ENBPI In(III) complex in multi drug resistant (KB-8-5)cells.; format: functional; conditions: Homo sapiens, read-out: LC50 (the source's name); method in brief: as §4
KB [12] = assay: Compound was tested for cytotoxic lethal concentration on R-ENBPI Al(III) complex in multi drug resistant (KB-8-5)cells.; format: functional; conditions: Homo sapiens, read-out: LC50 (the source's name); method in brief: as §4
KB [13] = assay: Compound was tested for cytotoxic lethal concentration on R-ENBPI Ga(III) complex in multi drug resistant (KB-8-5)cells.; format: functional; conditions: Homo sapiens, read-out: LC50 (the source's name); method in brief: as §4
KB 3-1 [14] = assay: Compound was tested for cytotoxic lethal concentration on R-ENBPI Al(III) complexs in human drug sensitive (KB-3-1)cells; format: functional; conditions: read-out: LC50 (the source's name); method in brief: as §1
KB 3-1 [15] = assay: Compound was tested for cytotoxic lethal concentration on R-ENBPI In(III) complexs in human drug sensitive (KB-3-1)cells. parentheses value indicates SEM; format: functional; conditions: read-out: LC50 (the source's name); method in brief: as §1
KB 3-1 [16] = assay: Compound was tested for dependency on R-ENBPI In(III) complexs in human drug sensitive (KB-3-1)cells.; format: functional; method in brief: as §5
KB 3-1 [17] = assay: Compound was tested for dependency on R-ENBPI Al(III) complexs in human drug sensitive (KB-3-1)cells.; format: functional; method in brief: as §5
KB [18] = assay: Compound was tested for cytotoxic lethal concentration on R-ENBPI Fe(III) complex in multi drug resistant (KB-8-5) cells; NA=not applicable; format: functional, cell-based; conditions: Homo sapiens; method in brief: as §4
KB [19] = assay: Compound was tested for coefficient of variation percent on R-ENBPI Al(III) complex in multi drug resistant (KB-8-5) cells; NA=not applicable; format: functional, cell-based; conditions: Homo sapiens; method in brief: as §2
KB [20] = assay: Compound was tested for dependency on R-ENBPI Ga(III) complex in […] (KB-8-5) cells; NA=not applicable; format: functional, cell-based; method in brief: as §2
KB 3-1 [21] = assay: Compound was tested for cytotoxic lethal concentration on R-ENBPI […] complexs in human drug sensitive (KB-3-1)cells. parentheses value indicates SEM; format: functional; conditions: read-out: LC50 (the source's name); method in brief: as §1
KB [22] = assay: Compound was tested for cytotoxic lethal concentration on R-ENBPI Ga(III) complex in multi drug resistant (KB-8-5) cells; NA=not applicable; format: functional, cell-based; conditions: Homo sapiens; method in brief: as §4
KB [23] = assay: Compound was tested for coefficient of variation percent on R-ENBPI Ga(III) complex in multi drug resistant (KB-8-5) cells; NA=not applicable; format: functional, cell-based; conditions: Homo sapiens; method in brief: as §2
KB 3-1 [24] = assay: Compound was tested for cytotoxic lethal concentration on R-ENBPI Al(III) complexs in human drug sensitive (KB-3-1)cells. parentheses value indicates SEM; format: functional; conditions: read-out: LC50 (the source's name); method in brief: as §1
KB [25] = assay: Compound was tested for dependency on R-ENBPI Al(III) complex in multi drug resistant (KB-8-5) cells; NA=not applicable; format: functional, cell-based; conditions: Homo sapiens; method in brief: as §2

Row | Compound | Dependency (KB [2]) | CC50 (KB 3-1 [4]) | Dependency (KB 3-1 [6]) | Dependency (KB 3-1 [7]) | CV (KB [9]) | Dependency (KB [10]) | CC50 (KB [11]) | CC50 (KB [12]) | CC50 (KB 3-1 [15]) | Dependency (KB 3-1 [16]) | Dependency (KB 3-1 [17]) | other results
1 | COc1cccc(/C=N/CCCN2CCN(CCC/N=C/c3cccc(OC)c3O)C2c2cccc(OC)c2O)c1O | 0.36 | 9 µM | 0.68 | 0.45 | inactive | inactive | 24.2 µM | < 27.5 µM | 16.6 µM | 0.41 | 0.46 | CC50 (KB 3-1 [1]): < 42.6 µM; Dependency (KB [3]): 0.33; CC50 (KB [5]): > 100 µM; Dependency (KB [8]): 0.39; CC50 (KB [13]): < 110 µM; CC50 (KB 3-1 [14]): 11.4 µM
2 | COc1cc(O)c(/C=N/CCCN2CCN(CCC/N=C/c3c(O)cc(OC)cc3OC)C2c2c(O)cc(OC)cc2OC)c(OC)c1 | 0.38 | < 1.1 µM | 0.23 | 0.34 | inactive | inactive | 61.8 µM | > 100 µM | 63.8 µM | 0.38 | 0.39 | LC50 (KB [18]): inactive; CV (KB [19]): inactive; Dependency (KB [20]): inactive; CC50 (KB 3-1 [21]): 3.7 µM; LC50 (KB [22]): inactive; CV (KB [23]): inactive; CC50 (KB 3-1 [24]): < 1.4 µM; Dependency (KB [25]): inactive
